STAT3 act = IL-6 driven STAT3 reporter potentiators, primary screen, U3A cells, luciferase, luminescence, MLSCN library. IL-6 STAT3-luciferase reporter; 100% = signal with IL-6 EC80 alone. activation (% of control), % at 5.6 µM. hit rate 0.91% among 190,000. AID 871, 2007;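 active = activation above the screen-wide mean of compound activation plus 3 SD, cut at about 130% in these data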;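 note: 0% = background luminescence of wells with medium and substrate only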
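Test system: human U3A cells carrying STAT3-luciferase construct; control set: IL-6-only wells as 100% reference; timing: compound pre-incubation 1 h before IL-6, then 6 h stimulation at 37 °C; also added: IL-6 stimulus at 33 ng/mL final; evaluation: % activation versus median of IL-6-stimulated wells; detection: reporter luminescence signal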
STAT3 blocker = IL-6 driven STAT3 reporter inhibitors, primary screen, U3A cells, luciferase, luminescence, MLSCN library; IL-6 STAT3-luciferase reporter; host cell line lacks STAT1; inhibition, % at 5.5 µM; hit rate 0.89% among 190,000; AID 862, 2007;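 active = inhibition above the mean inhibition across all screened compounds plus 3 SD, cut at about 44% in these data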;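 note: 0% = DMSO only wells and 100% = 100 µM nifuroxazide control wells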
STAT1 inh = STAT1 signaling inhibitors, primary screen, cell-based, HTS, luciferase reporter; NIH 3T3 STAT1-luciferase reporter, IFN-gamma, luminescence; inhibition, % at 5.5 µM; hit rate 0.35% among 200,000; AID 920, 2007;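 active = inhibition above a set limit, the mean inhibition across all tested compounds plus 3 SD, cut at about 34% in these data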;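 note: 0% = IFN-gamma with DMSO and 100% = IFN-gamma with 300 µM nifuroxazide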
NF-kB neuron act = activators of NF-kB expression in neurons, primary screen, cell-based, HTS | fold change at 12.5 µM | human neuronal cells, NF-kB reporter expression; hits give high values | AID 1239, 2008 | hit rate 1.6% among 190,000; in the data active = fold change above about 3.3
APP 5'UTR act = activators of APP 5'UTR luciferase reporter, primary screen, SH-SY5Y cells | hit rate 1% among 190,000 | SH-SY5Y APP 5'UTR luciferase reporter, luminescence; zero percent = DMSO vehicle wells | activation, % at 2 µM | AID 1276, 2008;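 active = activation above a set limit, based on mean plus 3 SD of controls, cut at about 140% in these data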
STAT1 activator = STAT1 signaling activators, primary screen, cell-based, HTS, luciferase reporter | NIH 3T3 STAT1-luciferase reporter, IFN-gamma, luminescence; 100% = IFN-gamma alone, no compound | activation (% of control), % at 5.5 µM | hit rate 2.6% among 200,000 | AID 932, 2007;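 active = activation above the screen-wide mean activation plus 3 SD, cut at about 130% in these data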;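 note: raw ratio to IFN-gamma control signal so 100% means no change and 0% no light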
STAT1 act conf = STAT1 signaling activators, confirmation, cell-based, HTS, luciferase reporter | shares compounds with STAT1 activator | activation (% of control), % at 5.7 µM | hit rate 97% among 1,200 | NIH 3T3 STAT1-luciferase reporter, IFN-gamma potentiation, luminescence; 100% = IFN-gamma EC80 alone, no compound | AID 1262, 2008;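 active = activation above a set limit carried over from the earlier primary STAT1 screen, cut at about 140% in these data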;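 note: simple ratio to median IFN-gamma plus DMSO wells so 0% means no light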
NFkB act = NF-kB reporter activators, TNF-alpha stimulated, counter-screen for STAT1 activator project, cell-based, HEK293T, luciferase luminescence. shares compounds with STAT1 activator. 100% = TNF-alpha with vehicle only. activation (% of control), % at 5.7 µM. hit rate 43% among 1,200;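 active = activation above the mean of solvent-only control wells plus 3 SD, set per campaign, cut at about 130% in these data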;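 note: TNF-alpha given at a submaximal dose yielding about 80% of full reporter signal; values are well signal over median control so 100% means no change and 0% no light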
STAT3 act STAT1c = STAT3 reporter activation by STAT1 hits, confirmation, counter-screen for STAT1 activator project, U3A cells, luciferase, luminescence; shares compounds with STAT1 activator; IL-6; cells lack STAT1; 100 = IL-6 alone, no compound effect; activation (% of control), % at 5.7 µM; hit rate 46% among 1,200; AID 1316, 2008;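 active = activation above the solvent-only control well mean plus 3 SD, set per plate batch, cut at about 110% in these data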;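 note: 0% = no luminescence and 100% = median IL-6 plus DMSO wells; higher means more STAT3 reporter activation so hits are non-selective activators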
An asterisk follows results filed as active; . = not tested or not shown. Rows were chosen to be rich in hits. Some 4.9% of all compounds tested hit in one or more screens of this group.

SMILES	STAT3 act	STAT3 blocker	STAT1 inh	NF-kB neuron act	APP 5'UTR act	STAT1 activator	STAT1 act conf	NFkB act	STAT3 act STAT1c
Cc1cc(NCCN2CCOCC2)n2ncc(-c3ccccc3)c2n1	116.2	-17.0	-72.0	2.96	41.5	165.2*	219.1*	145.8*	151.7*
Cc1ccc(OCC(=O)N2CCc3ccccc32)cc1	100.1	-2.4	-62.0	2.65	156.3*	155.2*	191.5*	134.0*	104.5
COc1ncccc1-c1nnn(-c2ccc(F)cc2)n1	.	.	-57.5	3.76*	105.8	155.3*	193.8*	131.9	112.5*
COc1ccccc1NC(=O)Cn1c(CCC(=O)O)ccc1-c1ccccc1	104.5	-1.8	3.7	0.93	-19.0	94.7	.	.	.
O=c1c2ccccc2nnn1CSc1ccccc1F	86.5	14.7	-60.3	4.66*	152.3*	159.9*	198.3*	115.3	103.2
CCC(=O)Nc1ccc2c(c1)ncn2-c1ccc(C)cc1	96.5	10.2	-71.2	2.65	103.3	162.4*	183.4*	136.3*	135.4*
O=C(Nc1ccc(/C=C/c2nc3ccccc3o2)cc1)c1c(F)cccc1F	86.7	19.1	-81.7	2.07	208.3*	175.1*	205.2*	130.7	105.2
O=C(Nc1nc2ccccc2s1)c1ccc(N2CCCCC2)c([N+](=O)[O-])c1	74.1	29.6	-72.1	2.52	116.5	165.8*	197.1*	117.6	100.2
COc1ncccc1-c1nnn(-c2ccc(Cl)c(Cl)c2)n1	.	.	-60.7	3.97*	105.7	158.3*	163.9*	131.7	101.2
CCOC(=O)C(CC)(CC)C(=O)/C=C/c1cccc(Br)c1	108.2	0.7	-0.5	.	-9.3	100.4	.	.	.
Cc1ccc(S(=O)(=O)c2nnn(-c3cccc(F)c3)c2N)cc1	101.9	-0.3	6.7	1.07	2.3	92.5	.	.	.
O=C(CONS(=O)(=O)c1ccc(Cl)cc1)NCCNc1ncc(C(F)(F)F)cc1Cl	103.3	3.6	2.6	0.83	6.1	96.7	.	.	.
C/C(=N\NC(=O)c1c[nH]c2ccccc12)c1ccccn1	96.0	12.3	-63.6	0.92	-46.9	156.8*	197.9*	120.1	104.8
COc1ccccc1N=CC1=C(O)CC(c2ccccc2)CC1=O (centres undefined)	98.6	4.6	-8.6	1.18	-6.1	107.8	.	.	.
CC(C)(C)N1C(=O)c2ccc(C(=O)Nc3nccs3)cc2C1=O	83.6	20.9	-59.4	2.02	-10.7	154.4*	174.1*	125.9	116.8*
CCOc1ccc(-n2c(C)nc(O)c2N=Nc2ccccc2)cc1	102.5	1.5	1.5	1.38	-0.2	97.2	.	.	.
O=C(NCCc1ccccc1)c1ccc(Cl)c([N+](=O)[O-])c1	106.1	-7.2	-16.3	2.27	37.2	114.9	.	.	.
CCCCn1cnc2sc(-c3ccccc3)cc2c1=O	113.6	-13.3	-69.3	5.89*	0.1	162.4*	218.1*	149.9*	111.1*
N/C(=N\OC(=O)COc1ccc(Cl)cc1Br)c1ccncc1	98.6	6.9	-62.8	5.82*	119.6	156.8*	198.3*	141.8*	121.8*

Source: PubChem BioAssay (several laboratories)
